Values after ≈ are worked out from the molar mass of the structure shown.
Experiments:
[1] = Selectivity index, ratio of IC50 for monkey Vero cells to MIC for Mycobacterium tuberculosis H37Rv; format: functional
[2] = tested on: Mycobacterium tuberculosis; experiment: Antimycobacterial activity against Mycobacterium tuberculosis ATCC 35801 infected in CD1 mouse assessed as bacterial load in spleen at 50 mg/kg, ip after 10 days; format: functional; conditions: route intraperitoneal
In short: (§1)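 Female CD-1 mice, 6 weeks old, six per group, infected IV via caudal vein with ~10⁷ viable organisms. Intraperitoneal treatment started 10 days after inoculation and ran 10 days. At 35 days post-infection, spleens and right lungs were homogenised and serially 10-fold diluted onto 7H10 agar, incubated 4 weeks at 37 °C in ambient air. CFU compared with vehicle-treated controls.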

Vero = experiment: Cytotoxicity against african green monkey Vero cells after 72 hrs by MTT assay; format: cell-based; conditions: Chlorocebus sabaeus
In short: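 Mammalian Vero cells exposed to compounds at 62.5 µg/ml for 72 h; viability read by cellular conversion of MTT to formazan (Cell Titer 96 non-radioactive proliferation assay).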

[3] = tested on: Mycolicibacterium smegmatis; experiment: Antimycobacterial activity against Mycobacterium smegmatis MC2 by agar dilution method; format: functional
In short: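 Agar dilution in Middlebrook 7H11 agar with OADC, run along NCCLS-recommended lines; M. smegmatis ATCC 14468 (MC2); MIC determined in duplicate.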

[4] = tested on: Mycobacterium tuberculosis; experiment: Antimycobacterial activity against Mycobacterium tuberculosis H37Rv by agar dilution method; format: functional
In short: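 Agar dilution MIC on Middlebrook 7H11 agar with OADC, following the NCCLS-recommended approach, run in duplicate. The MDR clinical isolate was resistant to isoniazid, rifampicin, ethambutol and ofloxacin.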

Mus musculus [5] = experiment: Phototoxicity in Swiss albino mouse assessed as erythema incidence at 140 mg/kg, po after 4 hrs of irradiation; format: organism-based; parameters: dose 140 mg/kg, route oral; conditions: in vivo
In short: (§2)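 Female Swiss albino mice (~2 months, 20-25 g), fasted ≥18 h, single 140 mg/kg oral gavage dose; groups of 6 (compound, lomefloxacin HCl 140 mg/kg, 0.5% carboxymethylcellulose vehicle 10 ml/kg); UV irradiation 4 h (~18 J/cm²) right after dosing; both ears scored for erythema, oedema, thickness pre-dose, at end of irradiation, and ~24-96 h; thickness given as mean of both ears ± SEM.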

Mus musculus [6] = experiment: Phototoxicity in Swiss albino mouse assessed as ear thickness at 140 mg/kg, po after 72 hrs of irradiation; format: organism-based; parameters: dose 140 mg/kg, route oral; conditions: in vivo; in short: as §2
Mus musculus [7] = experiment: Phototoxicity in Swiss albino mouse assessed as erythema incidence at 140 mg/kg, po after 24 hrs of irradiation; format: organism-based; parameters: dose 140 mg/kg, route oral; conditions: in vivo; in short: as §2
Mus musculus [8] = experiment: Phototoxicity in Swiss albino mouse assessed as ear thickness at 140 mg/kg, po after 24 hrs of irradiation; format: organism-based; parameters: dose 140 mg/kg, route oral; conditions: in vivo; in short: as §2
Mus musculus [9] = experiment: (§3) Phototoxicity in Swiss albino mouse assessed as erythema incidence at 140 mg/kg, po after 48 hrs of irradiation; format: organism-based; parameters: dose 140 mg/kg, route oral; conditions: in vivo; in short: as §2
[10] = target: DNA gyrase subunit B (Mycobacterium smegmatis (strain ATCC 700084 / mc(2)155), UniProt A0QNE0); experiment: Inhibition of Mycobacterium smegmatis MC2 DNA gyrase GyrB ATPase supercoiling activity; parameters: species or system Mycolicibacterium smegmatis
Sequence of DNA gyrase subunit B (Mycobacterium smegmatis (strain ATCC 700084 / mc(2)155), UniProt A0QNE0) (A0QNE0 whole entry): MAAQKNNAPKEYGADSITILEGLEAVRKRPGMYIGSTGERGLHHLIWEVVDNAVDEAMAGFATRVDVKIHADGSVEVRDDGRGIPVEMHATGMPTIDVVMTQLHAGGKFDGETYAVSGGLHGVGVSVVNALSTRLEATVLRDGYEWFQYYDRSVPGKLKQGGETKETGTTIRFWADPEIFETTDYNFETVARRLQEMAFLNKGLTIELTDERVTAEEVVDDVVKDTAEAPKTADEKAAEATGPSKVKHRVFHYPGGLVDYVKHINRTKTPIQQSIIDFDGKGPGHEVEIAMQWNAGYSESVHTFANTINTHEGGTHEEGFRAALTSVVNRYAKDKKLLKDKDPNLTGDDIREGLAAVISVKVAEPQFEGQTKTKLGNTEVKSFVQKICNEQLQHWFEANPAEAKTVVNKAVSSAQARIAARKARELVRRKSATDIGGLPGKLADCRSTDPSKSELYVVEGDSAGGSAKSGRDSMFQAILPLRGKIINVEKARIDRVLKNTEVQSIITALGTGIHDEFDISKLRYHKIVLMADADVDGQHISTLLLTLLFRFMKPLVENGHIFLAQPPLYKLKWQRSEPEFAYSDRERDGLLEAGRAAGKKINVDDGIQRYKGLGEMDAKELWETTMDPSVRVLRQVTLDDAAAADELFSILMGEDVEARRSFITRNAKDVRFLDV
In short: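 Gyrase purified from M. smegmatis MC2 cells; compounds in DMSO pre-incubated with enzyme, then 400 ng relaxed pUC18 added in 35 mM Tris-HCl pH 7.5, 5 mM MgCl2, 25 mM K glutamate, 2 mM spermidine, 2 mM ATP, BSA, tRNA, 5% glycerol; 30 min; heat-stopped 65 °C 15 min; agarose gel, ethidium bromide staining; ciprofloxacin 10 µg/ml and 5% DMSO controls.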

Mus musculus [11] = experiment: Phototoxicity in Swiss albino mouse assessed as erythema incidence at 140 mg/kg, po after 96 hrs of irradiation; format: organism-based; parameters: dose 140 mg/kg, route oral; conditions: in vivo; in short: as §2
Mus musculus [12] = experiment: Phototoxicity in Swiss albino mouse assessed as ear thickness at 140 mg/kg, po after 4 hrs of irradiation; format: organism-based; parameters: dose 140 mg/kg, route oral; conditions: in vivo; in short: as §2
Mus musculus [13] = experiment: Phototoxicity in Swiss albino mouse assessed as ear thickness at 140 mg/kg, po after 96 hrs of irradiation; format: organism-based; parameters: dose 140 mg/kg, route oral; conditions: in vivo; in short: as §2
Mus musculus [14] = experiment: as §3; format: organism-based; parameters: dose 140 mg/kg, route oral; conditions: in vivo; in short: as §2; remark: listed apart in the source
Mus musculus [15] = experiment: Phototoxicity in Swiss albino mouse assessed as ear thickness at 140 mg/kg, po after 48 hrs of irradiation; format: organism-based; parameters: dose 140 mg/kg, route oral; conditions: in vivo; in short: as §2
[16] = tested on: Mycobacterium tuberculosis; experiment: Antimycobacterial activity against Mycobacterium tuberculosis ATCC 35801 infected in CD1 mouse assessed as bacterial load in lungs at 50 mg/kg, ip after 10 days; format: functional; conditions: route intraperitoneal; in short: as §1

COc1ccc(CC2C3=C(CCCC3)CCN2c2c(F)c([N+](=O)[O-])c3c(=O)c(C(=O)O)cn(C4CC4)c3c2OC)cc1 (configuration not stated)
Selectivity index [1]: 676.31 | Activity [2]: 6.1 | IC50 (Vero): 108 µM | MIC [3]: 0.68 µM (≈ 0.393 µg/mL) | MIC [4]: 0.16 µM (≈ 0.0924 µg/mL) | Activity (Mus musculus [5]): Non-toxic | Activity (Mus musculus [6]): 0.33 mm | Activity (Mus musculus [7]): Non-toxic | Activity (Mus musculus [8]): 0.32 mm | Activity (Mus musculus [9]): Non-toxic | IC50 [10]: 51.9 µM | Activity (Mus musculus [11]): Non-toxic | Activity (Mus musculus [12]): 0.33 mm | Activity (Mus musculus [13]): 0.32 mm | Activity (Mus musculus [14]): Non-toxic | Activity (Mus musculus [15]): 0.33 mm | Activity [16]: 5.41

Source: ChEMBL document CHEMBL1144027, “Synthesis and antimycobacterial evaluation of newer 1-cyclopropyl-1,4-dihydro-6-fluoro-7-(substituted secondary amino)-8-methoxy-5-(sub)-4-oxoquinoline-3-carboxylic acids” (Bioorg Med Chem, 2008)
